Measured values from ChEMBL document CHEMBL1127613, “Synthesis and pharmacological properties of 11-hydroxy-3-(1',1'-dimethylheptyl)hexahydrocannabinol: a high-affinity cannabinoid agonist” (1994).

Experiments:
Type in all cases: functional
Mus musculus [1] = assay: Compound was evaluated for reduction of rectal temperature at 60 min in mouse when administered intravenously; conditions: iv, 1 h
In short: (§1)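 Mice given the analog by intravenous injection, then run through a tetrad. Spontaneous activity is scored at 5–15 min, tail-flick at 20 min, rectal temperature at 60 min and ring immobility at 90 min after injection. ED50 comes from log dose–response linear regression over n = 4–7 active doses, with standard error estimated by ALLFIT.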

Mus musculus [2] = assay: Compound was evaluated for production of ring immobility at 90 min in mouse when administered intravenously; conditions: iv, 1.5 h; in short: as §1
Mus musculus [3] = assay: Compound was evaluated for inhibition of tail-flick response at 20 min in mouse when administered intravenously; conditions: iv; in short: as §1
Mus musculus [4] = assay: Compound was evaluated for inhibition of spontaneous activity at 5-15 min in mouse when administered intravenously; conditions: iv; in short: as §1

## CCCCCCC(C)(C)c1cc(O)c2c(c1)OC(C)(C)[C@H]1CC[C@H](CO)C[C@H]21
Mus musculus [1]
  ED50: 6.9 mg/kg
Mus musculus [2]
  ED50: 2.5 mg/kg
Mus musculus [3]
  ED50: 0.58 mg/kg
Mus musculus [4]
  ED50: 0.77 mg/kg

## CCCCCCC(C)(C)c1cc(O)c2c(c1)OC(C)(C)[C@@H]1CC[C@@H](CO)C[C@@H]21
Mus musculus [1]
  ED50: 0.037 mg/kg
Mus musculus [2]
  ED50: 0.027 mg/kg
Mus musculus [3]
  ED50: 0.0018 mg/kg
Mus musculus [4]
  ED50: 0.0054 mg/kg

## CCCCCc1cc(O)c2c(c1)OC(C)(C)C1CCC(C)=C[C@@H]21 (single isomer, unassigned) [DRONABINOL]
Mus musculus [1]
  ED50: 1.42 mg/kg
Mus musculus [2]
  ED50: 1.51 mg/kg
Mus musculus [3]
  ED50: 1.42 mg/kg
Mus musculus [4]
  ED50: 1.01 mg/kg
